Assay [1] addresses Phospholipase D2 (Homo sapiens) (UniProt O14939). Put plainly: Inhibition of PLD2 (unknown origin) overexpressed in human A549 cells. The assay is classed as cell-based. The essentials:
(§1)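 A549 cells transfected with wild-type PLD1, PLD1 mutants (L425A, F614A, F789A) or PLD2, then compound-treated. PLD activity measured as [3H]phosphatidylbutanol formed in the presence of 1-butanol after [3H]myristic acid labeling, expressed as % of total lipid cpm. At least three independent experiments.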

The test system of assay [2] is Mus musculus. Nature of the assay: In vivo inhibition of KRAS activation in male C57BL/6 mouse allografted with mouse Lewis lung carcinoma cell line assessed as decrease in Akt phosphorylation at 10 mg/kg, po. The assay is classed as functional, organism-based.
The test system of assay [3] is Lewis lung carcinoma cell line. Nature of the assay: Antitumor activity against mouse Lewis lung carcinoma cell line allografted in male C57BL/6 mouse model assessed as reduction in tumor formation at 10 mg/kg, po measured every other day for 3 weeks. The assay is classed as functional, organism-based. In short, it runs like this:
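Syngeneic model: 6-week-old male C57BL/6 mice given 3 × 10^5 LLC cells in 50 μL PBS subcutaneously in the flank. At day 7, mice were randomized to vehicle PO daily or 10 mg/kg PO every other day for 3 weeks. Caliper volume was taken every 2 days as ([…])/2, with tumor weight at end. Spleen size and weight were recorded. Ki67 and cleaved caspase-3 were scored by IHC (DAB, hematoxylin).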

In assay [4] the test system is A549. Nature of the assay: Inhibition of PLD1 F789A mutant (unknown origin) overexpressed in human A549 cells. Type of assay: cell-based. The essentials: as §1
The subject of assay [5] is A549. Put plainly: Induction of apoptosis in human A549 cells measured up to 48 hrs in presence of gemcitabine by Annexin V-FITC and PI staining based flow cytometry analysis. The assay is classed as functional, cell-based. In short, it runs like this: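 A549 cells given compound, gemcitabine, or both. Apoptosis assessed by PI staining, annexin V flow cytometry, cleaved PARP immunoblot, and caspase-3 activity. For caspase-3: drugs at 10 μM for 48 h, then 1 μM NucView 488 substrate for 30 min, with 1 μM Hoechst 33342, read by plate fluorescence.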
(In general: A flow cytometer gives signals particle by particle.)

Assay [6] has as its system Mus musculus. Put plainly: In vivo inhibition of KRAS activation in male C57BL/6 mouse allografted with mouse Lewis lung carcinoma cell line assessed as decrease in IKBalpha phosphorylation at 10 mg/kg, po. The assay is classed as functional, organism-based.
A short description of assay [7]: Inhibition of PLD in human A549 cells measured after 1 hr by amplex red phospholipase D assay. The assay is classed as cell-based.
In a further assay the test system is Calu-6. Nature of the assay: Cytotoxicity against human Calu-6 cells assessed as inhibition of cell growth incubated for 48 hrs by WST-1 assay. Type of assay: functional, cell-based. The settings on record: Calu-6, 48 h. In general terms: Tetrazolium dyes change colour on reduction, which living cells bring about.
Assay [8] has as its target T1, Phospholipase D1 (Homo sapiens) (UniProt Q13393).
T1 sequence (whole entry): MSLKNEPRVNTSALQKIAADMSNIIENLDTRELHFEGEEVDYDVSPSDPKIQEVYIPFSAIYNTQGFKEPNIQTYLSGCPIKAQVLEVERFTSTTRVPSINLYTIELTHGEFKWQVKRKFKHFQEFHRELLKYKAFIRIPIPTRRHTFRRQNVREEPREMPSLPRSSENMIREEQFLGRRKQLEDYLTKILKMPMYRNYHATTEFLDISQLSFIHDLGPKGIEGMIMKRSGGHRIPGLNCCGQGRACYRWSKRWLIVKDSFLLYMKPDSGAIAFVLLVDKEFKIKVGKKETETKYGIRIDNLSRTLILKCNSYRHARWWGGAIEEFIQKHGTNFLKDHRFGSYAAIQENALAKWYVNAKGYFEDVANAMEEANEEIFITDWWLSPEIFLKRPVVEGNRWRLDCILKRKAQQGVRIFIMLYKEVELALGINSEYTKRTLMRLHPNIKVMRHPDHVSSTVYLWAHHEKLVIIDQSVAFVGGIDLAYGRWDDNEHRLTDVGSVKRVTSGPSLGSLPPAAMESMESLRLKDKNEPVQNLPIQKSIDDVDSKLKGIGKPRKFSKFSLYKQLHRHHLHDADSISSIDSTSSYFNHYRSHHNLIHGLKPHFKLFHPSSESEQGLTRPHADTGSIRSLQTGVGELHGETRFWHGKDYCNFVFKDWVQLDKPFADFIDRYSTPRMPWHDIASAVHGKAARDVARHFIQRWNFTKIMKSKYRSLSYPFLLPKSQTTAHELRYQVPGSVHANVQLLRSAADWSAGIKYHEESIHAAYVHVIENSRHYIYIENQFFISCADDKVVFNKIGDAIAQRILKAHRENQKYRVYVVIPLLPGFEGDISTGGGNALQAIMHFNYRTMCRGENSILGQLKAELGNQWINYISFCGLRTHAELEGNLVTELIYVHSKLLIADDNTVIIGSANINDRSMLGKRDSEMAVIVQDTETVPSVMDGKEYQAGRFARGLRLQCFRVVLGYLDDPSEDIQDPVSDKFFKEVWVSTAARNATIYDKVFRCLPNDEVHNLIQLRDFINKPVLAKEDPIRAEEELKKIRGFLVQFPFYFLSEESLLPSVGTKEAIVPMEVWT
Put plainly: Inhibition of PLD1 (unknown origin) overexpressed in human A549 cells. Type of assay: cell-based. In short, it runs like this: as §1

The test system of assay [9] is Lewis lung carcinoma cell line. Nature of the assay: Antitumor activity against mouse Lewis lung carcinoma cell line allografted in […] male C57BL/6 mouse model assessed as suppression of tumor formation at 10 mg/kg, po measured every other day for 3 weeks. The assay is classed as functional, organism-based.

Active and inactive are the calls of the source. The rule behind the calls is not given here.

The IC50 is the point on the concentration scale where inhibition reaches its midpoint.

Chain of Phospholipase D2 (Homo sapiens) (O14939 whole entry): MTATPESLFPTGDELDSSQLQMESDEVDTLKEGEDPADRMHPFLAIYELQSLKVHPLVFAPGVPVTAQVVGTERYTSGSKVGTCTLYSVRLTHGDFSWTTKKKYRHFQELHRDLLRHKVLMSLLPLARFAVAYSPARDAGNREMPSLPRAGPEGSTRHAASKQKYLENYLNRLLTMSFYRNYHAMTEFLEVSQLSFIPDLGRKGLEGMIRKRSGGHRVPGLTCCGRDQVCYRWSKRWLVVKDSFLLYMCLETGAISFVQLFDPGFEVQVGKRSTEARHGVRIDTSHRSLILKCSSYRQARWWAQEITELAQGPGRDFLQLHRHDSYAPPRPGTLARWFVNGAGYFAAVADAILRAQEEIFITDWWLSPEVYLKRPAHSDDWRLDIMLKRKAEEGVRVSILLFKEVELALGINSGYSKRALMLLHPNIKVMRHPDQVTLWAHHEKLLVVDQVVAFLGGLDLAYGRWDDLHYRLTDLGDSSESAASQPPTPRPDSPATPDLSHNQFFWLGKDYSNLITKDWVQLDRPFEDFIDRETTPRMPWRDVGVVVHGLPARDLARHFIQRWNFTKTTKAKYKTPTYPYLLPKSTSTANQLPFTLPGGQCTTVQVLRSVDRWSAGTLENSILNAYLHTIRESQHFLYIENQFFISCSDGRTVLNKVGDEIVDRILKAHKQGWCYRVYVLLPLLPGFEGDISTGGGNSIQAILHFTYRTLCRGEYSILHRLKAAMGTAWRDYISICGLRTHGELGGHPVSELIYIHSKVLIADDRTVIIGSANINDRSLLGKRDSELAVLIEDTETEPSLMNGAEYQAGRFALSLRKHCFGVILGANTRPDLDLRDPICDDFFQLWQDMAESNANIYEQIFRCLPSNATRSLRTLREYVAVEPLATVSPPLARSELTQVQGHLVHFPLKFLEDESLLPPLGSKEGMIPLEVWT

Regarding `O=C(CCc1c[nH]c2ccccc12)Nc1cc(C(F)(F)F)cc(C(F)(F)F)c1`, the inhibition entry (in assay [1]; with A549 [4]) was “inactive” in each case. Moreover, the inhibition result (with Mus musculus [2]; in the assay with Mus musculus [6]; in assay [8]) was “Active” throughout. In addition, the result (in assay [3]; in the assay on A549 [5]; in assay [9]) was Active. Besides, the figures for the half-maximal inhibitory concentration (IC50) (in assay [7]; with Calu-6) were 1.97 µM and 19 µM, respectively.

Values taken from ChEMBL document CHEMBL6134796, “Development and Evaluation of Indole-Based Phospholipase D Inhibitors for Lung Cancer Immunotherapy” (J Med Chem, 2025).
